Experimental data published in the M2OR odorant receptor database.

Columns and labels:
OR5K1 (Homo sapiens) = target: T1, OR5K1 (Homo sapiens) (UniProt Q8NHB7); details: stereoisomer not certain
T1 sequence (whole entry): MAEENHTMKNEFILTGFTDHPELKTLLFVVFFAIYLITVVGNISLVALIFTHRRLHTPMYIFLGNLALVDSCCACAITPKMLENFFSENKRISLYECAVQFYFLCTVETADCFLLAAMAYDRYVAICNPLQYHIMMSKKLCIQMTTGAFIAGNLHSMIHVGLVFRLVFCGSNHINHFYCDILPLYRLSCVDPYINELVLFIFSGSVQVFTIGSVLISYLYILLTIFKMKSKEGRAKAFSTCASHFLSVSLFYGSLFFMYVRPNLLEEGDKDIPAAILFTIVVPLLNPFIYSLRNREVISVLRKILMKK
Procedure, shortened: (§1)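 Whether a receptor–molecule pair is responsive (active) rests on the original authors' judgment that its measured signal was statistically different from baseline. Pairs without that judgment are non-responsive (inactive). Sources used varied assay methods, commonly transient luciferase assays in mammalian cell lines.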

OR5M3 (Homo sapiens) = target: T2, OR5M3 (Homo sapiens) (UniProt Q8NGP4); details: stereoisomer not certain
T2 sequence (whole entry): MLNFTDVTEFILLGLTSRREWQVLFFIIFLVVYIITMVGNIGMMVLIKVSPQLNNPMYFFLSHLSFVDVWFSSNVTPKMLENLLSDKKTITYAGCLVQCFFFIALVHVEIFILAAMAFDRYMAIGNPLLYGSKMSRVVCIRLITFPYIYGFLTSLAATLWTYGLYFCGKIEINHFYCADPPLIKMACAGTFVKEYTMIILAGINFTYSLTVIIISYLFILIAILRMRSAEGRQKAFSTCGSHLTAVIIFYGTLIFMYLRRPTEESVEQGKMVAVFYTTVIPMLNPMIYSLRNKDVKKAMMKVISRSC
Procedure, shortened: as §1
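Further: active if original authors judged signal statistically different from baseline.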

Structure (SMILES)	odorant receptor agonist call (OR5K1 (Homo sapiens))	odorant receptor agonist call (OR5M3 (Homo sapiens))
CCCCCC(C)O (configuration not stated)	inactive	inactive
CCC(=O)O	inactive	inactive
CCOC(C)=O	inactive	inactive
CSCCC=O	inactive	inactive
C=CC(=C)CCC=C(C)C	inactive	inactive
CC(=O)O	inactive	inactive
CCCCCCCC1CCCC(=O)O1 (configuration not stated)	inactive	inactive
Cc1occc(=O)c1O	inactive	inactive
CCCCCC1CCC(=O)O1 (configuration not stated)	inactive	inactive
CCOC(=O)C(C)CC (configuration not stated)	inactive	inactive
CCCC(=O)OC	inactive	inactive
Cc1cccc(O)c1	inactive	inactive
COc1ccc2ccc(=O)oc2c1	inactive	inactive
CCOC(=O)C=Cc1ccccc1	inactive	inactive
CC(=O)C=CC1=C(C)CCCC1(C)C	inactive	inactive
SCCc1ccccc1	inactive	inactive
CCC=CCCC=O	inactive	inactive
OCC=Cc1ccccc1	inactive	inactive
CCCCCC=CC=O	inactive	inactive
CCCCC(=O)OCC	inactive	inactive
CC(C)CC=O	inactive	inactive

Structure (SMILES)	odorant receptor agonist call (OR5K1 (Homo sapiens))	odorant receptor agonist call (OR5M3 (Homo sapiens))
CCCC(=O)C(C)CC (configuration not stated)	inactive	inactive
CCCCCCCC(=O)OCC	inactive	inactive
CCCCCCC=CC=O	inactive	inactive
CCC=O	inactive	inactive
CC(C)=CC1CC(C)CCO1 (configuration not stated)	inactive	inactive
CCCSSSCCC	inactive	inactive
CCCCCCCC(=O)[O-].[H+]	inactive	inactive
CCCC=CC=O	inactive	inactive
CCCCCCCCCC(=O)[O-].[H+]	inactive	inactive
CCC(C)CCC(=O)[O-] (configuration not stated)	inactive	inactive
COC(=O)C(C)C	inactive	inactive
CCc1cccc(O)c1	inactive	inactive
CC(=O)OCCC(C)C	inactive	inactive
CCCC(S)CCO (configuration not stated)	inactive	inactive
CCC(C)CO (configuration not stated)	inactive	inactive
C=C(C)c1ccc(C)cc1	inactive	inactive
C=Cc1ccc(O)cc1	inactive	inactive
CC(C)=CCCC(C)=CCO	inactive	inactive
CCC(=O)C1=NCCC1	inactive	inactive
CCC=CCC=O	inactive	inactive
CC(=O)OCC=Cc1ccccc1	inactive	inactive

Structure (SMILES)	odorant receptor agonist call (OR5K1 (Homo sapiens))	odorant receptor agonist call (OR5M3 (Homo sapiens))
CCCCC=CC=CC=O	inactive	inactive
CCOC(=O)CCSC	inactive	inactive
CC1(C)OC=CC1=O	–	inactive
CCCCCCCCCO	–	inactive
CCCCCCO	inactive	inactive
Cc1occc1S	inactive	inactive
CCCCC1CCC(=O)O1 (configuration not stated)	inactive	inactive
COc1cccc(OC)c1O	inactive	inactive
CCOC(=O)c1ccccc1	inactive	inactive
COC(=O)C=Cc1ccccc1	–	inactive
CSC	inactive	inactive
CC1=CC(=O)C(C)O1 (configuration not stated)	–	inactive
C=C1CCC2(C(C)C)CC12 (configuration not stated)	inactive	inactive
CCC=CCCOC(C)=O	inactive	inactive
CSSc1ccoc1C	inactive	inactive
OCCc1ccccc1	inactive	inactive
CC1=CCOC1=O	–	inactive
CCC=CCCC=CC=O	inactive	inactive
C=C(C)C1CC=C(C)CC1 (configuration not stated)	inactive	inactive
